Results collected from several papers.
Trypanothione synthetase: Trypanothione synthetase (Trypanosoma cruzi, UniProt Q9GT49)
murC: UDP-N-acetylmuramate--L-alanine ligase (murC, Escherichia coli K-12, UniProt P17952)
MTNR1A: Melatonin receptor type 1A (MTNR1A, Homo sapiens, UniProt P48039)
Grm1: Metabotropic glutamate receptor 1 (Grm1, Rattus norvegicus, UniProt P23385)
CDC42BPG: Serine/threonine-protein kinase MRCK gamma (CDC42BPG, Homo sapiens, UniProt Q6DT37)
BMP2K: BMP-2-inducible protein kinase (BMP2K, Homo sapiens, UniProt Q9NSY1)

`Nc1ncnc2occ(-c3ccc(NC(=O)Nc4cc(C(F)(F)F)ccc4F)cc3)c12` gave a remaining signal of 0.1% (Receptor-type tyrosine-protein kinase FLT3 (FLT3, Homo sapiens, UniProt P36888, ITD); cell-free assay, inhibitor; 20 µM).
The remaining activity of `CCCOc1ccc(OC)c(F)c1C(=O)c1ccc(C(=O)N[C@@H]2CNC[C@H]2NC(=O)c2ccc3[nH]ncc3c2)cc1` is reported as 25% (Rho-associated protein kinase 2 (ROCK2, Homo sapiens, UniProt O75116); enzyme activity, inhibitor; 0.1 µM).
With `O=C(CN1C(=O)Cc2c([nH]c3ccc(Br)cc23)-c2ccc(Cl)cc21)N1CCCCC1` the inhibition was 7.1% (Trypanothione synthetase; enzyme activity, inhibitor, absorbance; 30 µM).
`N#Cc1ccc(COc2ccccc2C=NNS(=O)(=O)c2ccc3ccccc3c2)cc1` has a remaining activity of 36% (murC; enzyme activity, inhibitor, absorbance; 100 µM).
With `Oc1ccc(-c2nc(-c3ccncc3)c(-c3ccc(F)cc3)[nH]2)cc1` the ΔTm was 0.66 °C (BRWD3 (Homo sapiens, UniProt Q6RI45); thermal stability, DSF; 10 µM).
`CCc1ccc2scc(CCNC(C)=O)c2c1` has an Emax of 75% (MTNR1A; cAMP, agonist, TR-FRET; CHO-K1; 20 min).
With `O=C(Nc1ccc(N2C(=O)c3ccccc3C2=O)c(Cl)c1)c1ncccc1Cl` the Emax was 77% (Grm1; calcium signal, positive allosteric modulator; T-REx-293).
`Cc1cc(NC(=O)c2cccc3cc(-c4cccc5[nH]nc(N)c45)ccc23)ccc1F` gave an activity vs control of 95% (MAPK/MAK/MRK overlapping kinase (MOK, Homo sapiens, UniProt Q9UQ07); enzyme activity, inhibitor; 0.1 µM).
With `Cc1ccc(C(=O)Nc2ccc(CN3CCN(C)CC3)c(C(F)(F)F)c2)cc1C#Cc1cnc2cccnn12` the remaining signal was 100% (CDC42BPG; cell-free assay; 23.5 nM).
The inhibition of `O=C(Nc1ccc(S(=O)(=O)N2CCC(Cl)CC2)cc1)c1ccc([N+](=O)[O-])o1` is reported as 8% (MTNR1A; ligand displacement, radioligand; 10 µM).
`COc1ccc2[nH]cc(CCNC(C)=O)c2c1I` gave an Emax of 90% (MTNR1A; cAMP, agonist, TR-FRET; CHO-K1; 20 min).
The remaining activity of `O=C(NCCCNc1nc(Nc2cccc(NC(=O)N3CCCC3)c2)ncc1C1CC1)C1CCC1` is reported as 8% (BMP2K; enzyme activity, inhibitor, radiometric; 1 µM).
The Emax of `COc1cc(I)c2[nH]cc(CCNC(C)=O)c2c1` is reported as 39% (MTNR1A; GTPγS binding, agonist, radiometric; cell membranes).
For `CN(C)C1CCN(CC#Cc2nn(C3CCCC3)c3nc(NCc4ccccc4)ncc23)C1` (stereo not shown), the inhibition was -2% (Testis-specific serine/threonine-protein kinase 1 (TSSK1B, Homo sapiens, UniProt Q9BXA7); enzyme activity, inhibitor, FRET; 1 µM).
With `O=C(CN1C(=O)Cc2c([nH]c3ccc(Br)cc23)-c2ccc(Cl)cc21)Nc1ccccc1` the inhibition was 29.6% (Trypanothione synthetase; enzyme activity, inhibitor, absorbance; 30 µM).
The Emax of `Cc1cccnc1C(=O)Nc1ccc(N2C(=O)c3cccc(Cl)c3C2=O)c(Cl)c1` is reported as 118% (Grm1; calcium signal, positive allosteric modulator; T-REx-293).
With `NS(=O)(=O)c1ccc(CNc2ccnc(Nc3cccc(NC(=O)N4CCCC4)c3)n2)cc1` the remaining activity was 80% (BMP2K; enzyme activity, inhibitor, radiometric; 1 µM).
With `CCN(Cc1ccccc1C(F)(F)F)C(=O)C1CCN(S(=O)(=O)c2ccc3[nH]ncc3c2)CC1` the inhibition was 8% (B1 bradykinin receptor (BDKRB1, Homo sapiens, UniProt P46663); ligand displacement, radioligand; 10 µM).
`COc1ccc2ncn(CCNC(C)=O)c2c1` has an Emax of 53% (MTNR1A; GTPγS binding, agonist, radiometric; cell membranes).
`c1cc(CN2CCOCC2)cc(Nc2ncc(C3CC3)c(NCCc3c[nH]cn3)n2)c1` gave a remaining activity of 18% (BMP2K; enzyme activity, inhibitor, radiometric; 1 µM).
`COc1cc2c(CCNC(C)=O)c[nH]c2cc1I` has an Emax of 101% (MTNR1A; β-arrestin recruitment, agonist; CHO-K1; 90 min).
`NS(=O)(=O)c1ccc(CNc2nc(Nc3cccc(NC(=O)N4CCCC4)c3)ncc2Br)cc1` has a remaining activity of 1% (BMP2K; enzyme activity, inhibitor, radiometric; 1 µM).
For `COc1cc2c(CCNC(C)=O)c(I)[nH]c2cc1[N+](=O)[O-]`, the Emax was 92% (MTNR1A; cAMP, agonist, TR-FRET; CHO-K1; 20 min).
`CN1CCN(CCNC(=O)CN2C(=O)Cc3c([nH]c4ccc(Br)cc34)-c3ccc(Cl)cc32)CC1` has an inhibition of 16.8% (Trypanothione synthetase; enzyme activity, inhibitor, absorbance; 30 µM).
The remaining activity of `N#Cc1ccc(COc2ccccc2C=NNS(=O)(=O)c2ccccc2[N+](=O)[O-])cc1` is reported as 95% (murC; enzyme activity, inhibitor, absorbance; 100 µM).
For `Oc1cccc(Nc2nc(-c3ccc(F)cc3F)cs2)c1`, the inhibition was 17.4% (5-hydroxytryptamine receptor 2C (HTR2C, Homo sapiens, UniProt P28335); ligand displacement, radioligand; 10 µM).
For `O=C(Nc1ccc(C=NNS(=O)(=O)c2ccc3ccccc3c2)cc1)c1ccccc1`, the remaining activity was 97% (murC; enzyme activity, inhibitor, absorbance; 100 µM).
`Cc1nn(CC(F)(F)F)cc1Nc1ncc(Br)c(NCc2ccc(S(N)(=O)=O)cc2)n1` gave a remaining activity of 30% (BMP2K; enzyme activity, inhibitor, radiometric; 1 µM).
`COc1cc(NC(C)=O)c(Cl)cc1C(=O)Nc1nccs1` gave an inhibition of 72% (Prostaglandin G/H synthase 1 (PTGS1, Homo sapiens, UniProt P23219); enzyme activity, inhibitor; 10 µM).
The remaining activity of `O=C(Nc1ccc(C=NNS(=O)(=O)c2ccc3ccccc3c2)cc1)c1cc([N+](=O)[O-])cc([N+](=O)[O-])c1` is reported as 72% (murC; enzyme activity, inhibitor, absorbance; 100 µM).
`Cc1nn(CC(F)(F)F)cc1Nc1ncc(Br)c(NCCc2cnc[nH]2)n1` gave a remaining activity of 47% (BMP2K; enzyme activity, inhibitor, radiometric; 1 µM).
The Emax of `COc1ccc2cccc(CCNC(C)=O)c2c1` is reported as 96% (MTNR1A; β-arrestin recruitment, agonist; CHO-K1; 90 min).
With `N#Cc1ccc(COc2ccccc2C=NNS(=O)(=O)Cc2ccccc2F)cc1` the remaining activity was 59% (murC; enzyme activity, inhibitor, absorbance; 100 µM).
With `FC(F)(F)Oc1cccc(-c2cnc3ccc(-c4ccncc4)nn23)c1` the remaining binding was 18% (CDC42BPG; cell-free assay, competition with immobilised ligand; 5 µM).
`NC(=O)CN1C(=O)Cc2c([nH]c3ccc(Br)cc23)-c2ccc(Cl)cc21` gave an inhibition of 5.2% (Trypanothione synthetase; enzyme activity, inhibitor, absorbance; 30 µM).
The remaining activity of `O=C(NCCCNc1nc(Nc2cccc(NC(=O)N3CCCC3)c2)ncc1I)c1cccs1` is reported as 1% (BMP2K; enzyme activity, inhibitor, radiometric; 1 µM).
With `CC(CCC(=O)NCC(=O)O)C1CCC2C3CCC4CC(O)CCC4(C)C3CC(O)C12C` (stereo not shown) the ΔTm was 9.2 °C (Serine hydroxymethyltransferase, cytosolic (SHMT1, Homo sapiens, UniProt P34896); thermal stability; 50 µM).
